From ChEMBL document CHEMBL4177657, “Structure-activity relationships of 2-substituted phenyl-N-phenyl-2-oxoacetohydrazonoyl cyanides as novel antagonists of exchange proteins directly activated by cAMP (EPACs)” (Bioorg Med Chem Lett, 2017)

Tests used:
[1] = molecular target: T1, Rap guanine nucleotide exchange factor 3 (Homo sapiens, UniProt O95398); assay: (§1) Antagonist activity at recombinant full length EPAC1 (unknown origin) assessed as inhibition of cAMP-mediated Rap1b-BODIPY GDP nucleotide exchange activity
T1 sequence (O95398 whole entry): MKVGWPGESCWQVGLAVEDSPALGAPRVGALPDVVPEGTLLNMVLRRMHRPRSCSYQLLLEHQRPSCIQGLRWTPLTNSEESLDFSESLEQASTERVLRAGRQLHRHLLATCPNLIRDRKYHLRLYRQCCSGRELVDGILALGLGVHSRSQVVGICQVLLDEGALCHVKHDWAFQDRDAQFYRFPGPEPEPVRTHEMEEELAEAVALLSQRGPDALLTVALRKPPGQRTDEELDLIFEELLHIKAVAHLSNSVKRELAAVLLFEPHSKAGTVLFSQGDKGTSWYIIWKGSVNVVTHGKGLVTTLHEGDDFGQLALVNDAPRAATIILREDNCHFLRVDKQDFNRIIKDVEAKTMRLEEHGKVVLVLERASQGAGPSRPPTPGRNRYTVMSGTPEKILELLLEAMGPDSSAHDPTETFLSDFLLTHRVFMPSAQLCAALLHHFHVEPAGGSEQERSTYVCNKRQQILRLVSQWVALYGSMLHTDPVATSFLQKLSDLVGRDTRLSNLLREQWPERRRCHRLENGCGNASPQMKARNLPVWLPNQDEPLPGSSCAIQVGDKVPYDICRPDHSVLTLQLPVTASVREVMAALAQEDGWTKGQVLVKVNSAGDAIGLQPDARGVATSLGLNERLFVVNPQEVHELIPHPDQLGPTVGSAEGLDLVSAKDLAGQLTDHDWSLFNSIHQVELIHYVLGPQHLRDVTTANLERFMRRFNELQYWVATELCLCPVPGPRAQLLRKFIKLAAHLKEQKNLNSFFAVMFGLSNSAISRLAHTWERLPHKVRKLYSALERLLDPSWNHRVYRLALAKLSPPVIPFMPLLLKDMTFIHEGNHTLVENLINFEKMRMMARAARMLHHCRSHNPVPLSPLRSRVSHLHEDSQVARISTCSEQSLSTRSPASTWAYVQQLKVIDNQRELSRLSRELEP
In short: (§2)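 Guanine nucleotide exchange on Rap1b loaded with BODIPY-GDP (Rap1b-bGDP), catalysed by EPAC1 in the presence of 20 μM cAMP. Inhibitor is tested over a dose range. GEF activity is expressed as a normalized reaction rate constant, and IC50 is taken from the dose-response curves. Values are mean ± SE, n = 3.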

[2] = molecular target: T2, Rap guanine nucleotide exchange factor 3 (Homo sapiens) (UniProt O95398); assay: as §1; in short: as §2
T2 sequence (whole entry): T1 sequence (O95398 whole entry)

[3] = molecular target: Rap guanine nucleotide exchange factor 4 (Homo sapiens, UniProt Q8WZA2); assay: Antagonist activity at recombinant full length EPAC2 (unknown origin) assessed as inhibition of cAMP-mediated Rap1b-BODIPY GDP nucleotide exchange activity
In short: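 Guanine nucleotide exchange on Rap1b loaded with bGDP, catalysed by EPAC2 in the presence of 20 μM cAMP and run across a compound dose range. Relative GEF activity is expressed as the normalized reaction rate constant.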

Row | SMILES | IC50 [1] [µM] | inhibition [2] | IC50 [3] [µM] | inhibition [3]
1 | CC(C)(C)c1cc(C(=O)/C(C#N)=N/Nc2cccc(Cl)c2)no1 | 9.1 to 10.8 | Dose-dependent effect | 4.4 to 8.9 | Dose-dependent effect
2 | C[C@@H]1CCc2c(cc(Br)c(F)c2Br)N1C=O | 5.5 |  | 17 | 
